{"data": "Experimental data from different studies", "note": "Protocols differ between the studies behind these lines."}
{"SMILES": "CCCCC1=CC2C=CC=CC1C2C1CCCCC1=O (stereo not shown)", "cell line": "Jurkat", "effect on": "cell growth or viability", "technique": "flow cytometry", "IC50 [nM]": 37}
{"SMILES": "O=C(O)/C=C/c1ccc(O)cc1", "cell line": "PaCa-2", "effect on": "cell growth or viability", "technique": "MTT", "IC50 [nM]": "> 50000"}
{"SMILES": "Cc1ccc2c(c1)c(C(c1ccc(/C=C/C(=O)O)s1)c1cn(C(C)C)c3ccc(C)cc13)cn2C(C)C", "cell line": "LNCaP", "effect on": "cell growth or viability", "technique": "MTT", "time": "48 h", "IC50 [nM]": "< 3000"}
{"SMILES": "CC(=O)c1ccc(/N=N/c2cc(/C=C/C(=O)O)ccc2O)cc1", "cell line": "PaCa-2", "effect on": "cell growth or viability", "technique": "MTT", "IC50 [nM]": "> 50000"}
{"SMILES": "COc1cc(Nc2nccc(-c3cnn4nc(OC)ccc34)n2)cc(C(F)(F)F)c1", "cell line": "LN-229", "effect on": "cell growth or viability", "technique": "ATP luminescence", "IC50 [nM]": 580}
{"SMILES": "COc1ccc(C(=O)O[C@@H]2CN3Cc4c(cc5c(c4OC)OCO5)[C@@]24C=C[C@H](OC)C[C@@H]34)cc1", "cell line": "MOLT-4", "effect on": "cell growth or viability", "technique": "WST-1", "IC50 [nM]": "> 10000"}
{"SMILES": "CC(=O)OCCC1=CC2C=CC=CC1C2C1CCCCC1=O (stereo not shown)", "cell line": "Jurkat", "effect on": "cell growth or viability", "technique": "flow cytometry", "IC50 [nM]": 64}
{"SMILES": "CC(C)C[C@H](NC(=O)[C@H](Cc1ccccc1)NC(=O)c1cnccn1)B(O)O", "cell line": "COV434", "effect on": "cell growth or viability", "technique": "ATP luminescence", "IC50 [nM]": 16}
{"SMILES": "COC(=O)CCC1=CC2C=CC=CC1C2C1CCCCC1=O (stereo not shown)", "cell line": "Jurkat", "effect on": "cell growth or viability", "technique": "flow cytometry", "IC50 [nM]": 159}
{"SMILES": "COc1cc(-c2oc3cc(O)cc(O)c3c(=O)c2O)ccc1O", "cell line": "SW780", "effect on": "cell growth or viability", "technique": "ATP luminescence", "time": "72 h", "IC50 [nM]": 12500}
{"SMILES": "CC/C(=C(\\c1ccc(O)cc1)c1ccc(OCCN(C)C)cc1)c1ccccc1", "cell line": "T47D", "effect on": "cell growth or viability", "time": "5 days", "IC50 [nM]": 2160}
{"SMILES": "C[C@H](Nc1ncnc2nc[nH]c12)c1cc2cccc(Cl)c2c(=O)n1-c1ccccc1", "cell line": "CD4+ T", "effect on": "IL-2 release", "mode": "inhibitor", "IC50 [nM]": 1.9}
{"SMILES": "Cn1cc(C(c2cccc(/C=C/C(=O)O)c2)c2cn(C)c3ccccc23)c2ccccc21", "cell line": "LNCaP", "effect on": "cell growth or viability", "technique": "MTT", "time": "48 h", "IC50 [nM]": "> 20000"}
{"SMILES": "O=c1c(O[C@@H]2O[C@H](CO)[C@H](O)[C@H](O)[C@H]2O)c(-c2ccc(O)c(O)c2)oc2cc(O)cc(O)c12", "cell line": "SW780", "effect on": "cell growth or viability", "technique": "ATP luminescence", "time": "72 h", "IC50 [nM]": 136000}
{"SMILES": "CN1CCN(c2ccc3nc(-c4c(N)c5c(F)cccc5[nH]c4=O)[nH]c3c2)CC1", "cell line": "SW780", "effect on": "cell growth or viability", "technique": "MTT", "time": "5 days", "IC50 [nM]": 450}
{"SMILES": "COc1c2c(cc3c1OCO3)[C@]13C=C[C@H](OC)C[C@H]1N(C2)C[C@H]3OC(=O)c1cccc(C)c1", "cell line": "MOLT-4", "effect on": "cell growth or viability", "technique": "WST-1", "IC50 [nM]": "> 10000"}
{"SMILES": "COc1cc2c(=O)n(CCN(C)C)c3c4cc5c(cc4ncc3c2cc1OC)OCO5", "cell line": "RPMI 8402", "effect on": "cell growth or viability", "technique": "MTT", "time": "96 h", "IC50 [nM]": 2}
{"SMILES": "N#CCCCC1=CC2C=CC=CC1C2C1CCCCC1=O (stereo not shown)", "cell line": "Jurkat", "effect on": "cell growth or viability", "technique": "flow cytometry", "IC50 [nM]": 69}
{"SMILES": "COc1cc(N2CCC(N3CCN(C)CC3)CC2)ccc1Nc1ncc(Cl)c(Nc2ccccc2S(=O)(=O)C(C)C)n1", "cell line": "Rh4", "effect on": "cell growth or viability", "time": "72 h", "IC50 [nM]": 90}
{"SMILES": "c1ccc(CNCc2cc3c(-c4ccccc4)n[nH]c3c(Nc3ccccc3)n2)cc1", "cell line": "MIA PaCa-2", "effect on": "cell growth or viability", "technique": "MTS", "time": "48 h", "IC50 [nM]": 2600}
{"SMILES": "CC(C)n1cc(C(c2ccc(/C=C/C(=O)O)s2)c2cn(C(C)C)c3ccccc23)c2ccccc21", "cell line": "LNCaP", "effect on": "cell growth or viability", "technique": "MTT", "time": "48 h", "IC50 [nM]": 26000}
{"SMILES": "CC(=O)c1ccc(N=Nc2c(C(=O)O)cc(O)c(O)c2O)cc1", "cell line": "PaCa-2", "effect on": "cell growth or viability", "technique": "MTT", "IC50 [nM]": 12000}
{"SMILES": "COc1cc2c(Oc3ccc(NC(=O)C4(C(=O)Nc5ccc(F)cc5)CC4)cc3F)ccnc2cc1OCCCN1CCOCC1", "cell line": "Rh4", "effect on": "cell growth or viability", "time": "72 h", "IC50 [nM]": 220}
{"SMILES": "OC[C@H]1O[C@@H](Oc2cc3c(O)cc(O)cc3[o+]c2-c2ccc(O)c(O)c2)[C@H](O)[C@@H](O)[C@@H]1O", "cell line": "SW780", "effect on": "cell growth or viability", "technique": "ATP luminescence", "time": "72 h", "IC50 [nM]": 169000}
{"SMILES": "CC(C)(C)OC(=O)NCCOc1cc(NC(=O)c2cnccn2)c2ncccc2c1", "cell line": "MIA PaCa-2", "effect on": "cell growth or viability", "technique": "MTT", "time": "72 h", "IC50 [nM]": "< 1000"}
{"SMILES": "Cc1[nH]c(/C=C2\\C(=O)Nc3ccc(S(=O)(=O)N(C)c4cccc(Cl)c4)cc32)c(C)c1C(=O)N1CCN(C)CC1", "cell line": "Rh4", "effect on": "cell growth or viability", "time": "72 h", "IC50 [nM]": 2210}
{"SMILES": "NCc1cc2c(-c3ccccc3)n[nH]c2c(Nc2ccccc2)n1", "cell line": "MIA PaCa-2", "effect on": "cell growth or viability", "technique": "MTS", "time": "48 h", "IC50 [nM]": 2300}
{"SMILES": "O=C(O)C(c1c[nH]c2ccccc12)c1c[nH]c2ccccc12", "cell line": "LNCaP", "effect on": "cell growth or viability", "technique": "MTT", "time": "48 h", "IC50 [nM]": "> 100000"}
{"SMILES": "CC(=O)c1cccc(/N=N/c2cc(/C=C/C(=O)O)ccc2O)c1", "cell line": "PaCa-2", "effect on": "cell growth or viability", "technique": "MTT", "IC50 [nM]": "> 50000"}
{"SMILES": "O=c1c(O)c(-c2cc(O)c(O)c(O)c2)oc2cc(O)cc(O)c12", "cell line": "SW780", "effect on": "cell growth or viability", "technique": "ATP luminescence", "time": "72 h", "IC50 [nM]": 20900}
{"SMILES": "Cc1c[nH]c(/C=C2\\C(=O)Nc3ccccc32)c1CCC(=O)O", "cell line": "SW780", "effect on": "cell growth or viability", "technique": "MTT", "time": "5 days", "IC50 [nM]": 6000}
